KLK7 zymogen act: proKLK7 (human) activation, primary screen. P49862. purified proKLK7, EDANS-DABCYL substrate fluorescence; 100% is mature enzyme control, 0% vehicle. activation, % at 7 µM. actives 0.9% (n = 370,000). AID 652039;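 active means activation above the mean of all tested compounds plus 3 SD, computed per campaign excluding outliers beyond control limits, cut at about 13% in these data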
Target sequence (P49862 whole entry, looked up): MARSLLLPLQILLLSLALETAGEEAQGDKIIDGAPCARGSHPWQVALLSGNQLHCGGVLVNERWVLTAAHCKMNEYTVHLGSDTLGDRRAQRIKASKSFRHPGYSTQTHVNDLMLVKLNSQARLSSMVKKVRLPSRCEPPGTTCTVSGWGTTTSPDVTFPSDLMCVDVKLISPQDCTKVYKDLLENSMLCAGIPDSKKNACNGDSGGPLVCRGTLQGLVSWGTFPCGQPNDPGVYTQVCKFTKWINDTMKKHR
proCasp3 act: activates human procaspase-3; P42574; recombinant procaspase-3 D3A, Ac-DEVD-pNA absorbance 405 nm; activation, % at 8.5 µM; actives 0.11% (n = 330,000);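 active means activation above the mean of all tested compounds plus 3 SD, cut at about 21% in these data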;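 further: 0% = DMSO alone and 100% = DMSO wells spiked with extra 5 µM PC-3 D3A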
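assay system = Procaspase-3 D3A mutant | signal = absorbance at 405 nm, 0 and 120 min | times = 1 h preincubation plus 2 h reaction at 25 °C | repeats = single replicate | read-out = % activation between DMSO and enzyme-spiked controls | medium = Zinc-free HEPES saline buffer with Triton X-100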
procasp7 counter: counter-screen: procaspase-7 (human) activation; P55210; recombinant procaspase-7, Ac-DEVD-pNA absorbance 405 nm; D23A/D198A/D206A triple mutant, cannot self-cleave; scale: DMSO 0, 5 µM enzyme 100; activation, % at 8.5 µM; actives 0.093% (n = 330,000);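 active means percent activation above the screen-wide mean plus 3 SD, cut at about 25% in these data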
Target sequence (P55210 whole entry D23A/D198A/D206A): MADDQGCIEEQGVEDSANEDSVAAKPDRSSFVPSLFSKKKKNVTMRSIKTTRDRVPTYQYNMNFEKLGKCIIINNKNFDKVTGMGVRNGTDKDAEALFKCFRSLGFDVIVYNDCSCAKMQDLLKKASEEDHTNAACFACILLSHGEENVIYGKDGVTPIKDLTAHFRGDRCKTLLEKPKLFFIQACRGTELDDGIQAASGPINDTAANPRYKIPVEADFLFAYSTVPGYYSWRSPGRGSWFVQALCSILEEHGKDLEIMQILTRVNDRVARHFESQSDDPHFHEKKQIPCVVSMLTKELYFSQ
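signal = Epi-absorbance of released pNA at 405 nm, two timepoints | assay system = Uncleavable procaspase-7 mutant enzyme | reagent = Ac-DEVD-pNA substrate, 400 µM as added | times = 1 h enzyme–compound preincubation and 2 h substrate reaction, both 25 °C | benchmarks = low DMSO alone, high DMSO plus 5 µM PC-7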
Neddylation inh: cullin neddylation inhibition | P61081+Q13564 | TR-FRET cullin neddylation, biochemical | calls only at 25 µM | actives 0.58% (n = 360,000) | AID 651699; in the data active means inhibition above about 36%
proKLK7 act conf: confirmation of human kallikrein-7 zymogen activators; purified proKLK7, EDANS-DABCYL substrate fluorescence; scaled: vehicle 0, mature enzyme 100; activation, % at 7 µM; actives 68% (n = 3,200); shares compounds with KLK7 zymogen act;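 active means activation, as change over the incubation, above the mean of all tested compounds plus 3 SD, cut at about 13% in these data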
EDANS interfere: optically interferes with EDANS-DABCYL signal, flagging KLK7 hits; shares compounds with KLK7 zymogen act; EDANS-DABCYL substrate fluorescence interference, no enzyme, 4 h; solvent 0%, active enzyme control 100%; activation, % at 7 µM; actives 80% (n = 3,200); AID 686952;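 active means activation above the all-compound mean plus 3 SD, ignoring values outside control-based bounds, cut at about 4.8% in these data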;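 further: value is the 4 h activation minus the activation read at time zero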
K7 EDANS ctr: counter-screen for kallikrein-7 activators: EDANS-DABCYL interference, dose response; shares compounds with KLK7 zymogen act; EDANS-DABCYL peptide fluorescence interference, no enzyme; EC50, µM; actives 20% (n = 250);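 active means compounds that raise the fluorescence signal in this interference counterscreen, with EC50 at or below 10 µM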;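 further: intact quenched peptide substrate alone read at 355 nm excitation and 520 nm emission; signal is fluorescence gain from T0 to T4 after four hours at room temperature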
* = called active by the depositor; i = inactive; nt = not tested or not shown. Rows were chosen to be rich in hits. Some 1.6% of all compounds tested hit in one or more screens of this group.

SMILES	KLK7 zymogen act	proCasp3 act	procasp7 counter	Neddylation inh	proKLK7 act conf	EDANS interfere	others
CC(C)COC(=O)N1CCCCC1c1cc(C(=O)NCc2cccnc2)no1 (stereo not given)	0	nt	nt	i	nt	nt
Cn1c(=O)c2[nH]c(-c3ccccc3)c(O)c2n(C)c1=O	17*	-11	-15	i	41*	40*
Cc1nn2c3ccccc3n(CCN3CCCCC3)c2nc1=O	55*	-1	-3	nt	8	12*
CC(=O)Nc1cccc(-c2nc3ccccc3s2)c1	1	4	-1	i	nt	nt
CCOc1ccc(-n2c(SCC(=O)Nc3ccc(S(=O)(=O)Nc4cc(C)nc(C)n4)cc3)nnc2-c2ccco2)cc1	0	nt	nt	nt	nt	nt
NC(=O)c1ccc(-c2ncc(-c3ccccc3)o2)cc1	69*	7	-1	nt	59*	62*
O=C1N2Cc3ccccc3C2CS(=O)(=O)N1Cc1ccccc1 (stereo not given)	-1	nt	nt	nt	nt	nt
O=C1c2ccccc2NC(c2cccc(O)c2)N1Cc1ccco1 (stereo not given)	27*	1	-14	nt	29*	29*
C[C@H]1C(c2ccc(F)cc2)=NN(c2ccccc2)[C@@H]1CO	23*	-2	-1	nt	-13	-26
COc1ccc2[nH]c3c(=O)n(CCN4CCOCC4)cnc3c2c1	8	5	2	nt	nt	nt
CCn1c2ccccc2c2cc(NC(=O)COC(=O)c3cccc(F)c3)ccc21	0	nt	nt	nt	nt	nt
O=c1[nH]c(CN2CCN(c3ccccc3Cl)CC2)nc2ccsc12	-1	-4	7	i	nt	nt
NC(=Nc1cccc(F)c1)NC(=O)OCc1ccccc1	0	nt	nt	nt	nt	nt
COCC(C)OC(=O)c1c(N)n(CC(C)C)c2nc3ccccc3nc12 (stereo not given)	59*	-2	-6	nt	-33	-30
Cc1ccccc1OC1=NS(=O)(=O)c2ccccc21	0	4	-6	i	nt	nt
O=c1c(-c2ccco2)nc2ccccc2n1C(c1ccccn1)c1nc2ccccc2[nH]1 (stereo not given)	11	nt	nt	i	nt	nt
CCCN(CC1CC1)C(=O)CN1C(=O)C2CCCCN2C(=O)c2ccccc21 (stereo not given)	0	nt	nt	nt	nt	nt
N#Cc1cnn2ccc(-c3ccc4c(c3)CCC4)nc12	95*	10	0	i	57*	76*
CCOC(=O)[C@@]12CCC3=C1N(CCC3)C(=O)[C@H](CC(=O)NCc1ccc(OC)c(OC)c1)C2	0	nt	nt	nt	nt	nt
C[C@H](O)[C@@H]1C(=O)N2CCc3c([nH]c4ccccc34)[C@@H]2C[C@@H]1N(C)Cc1ccc2c(c1)OCO2	26*	nt	nt	i	4	3
C[C@H](O)[C@@H]1C(=O)N2CCc3c([nH]c4ccccc34)[C@@H]2C[C@@H]1N(C)C(=O)c1cc(Cl)cc(Cl)c1	47*	nt	nt	i	15*	12*	K7 EDANS ctr=>23
CCc1c(C)c2cc(Cl)c(O)c(CN3CCCC3)c2oc1=O	37*	nt	nt	nt	68*	69*
Oc1[nH]c2ccccc2c1N=Nc1ccccc1	1	-5	-13	i	nt	nt
COc1ccc(C(=O)C[n+]2ccc3c(c2)nc(Cc2ccccc2)n3C)cc1	0	nt	nt	nt	nt	nt
CCN(CC)CCCNc1oc(-c2ccc(OC)c(OC)c2)nc1C#N	7	10	5	nt	nt	nt
SMILES	KLK7 zymogen act	proCasp3 act	procasp7 counter	Neddylation inh	proKLK7 act conf	EDANS interfere	others
COC(=O)c1ccccc1-c1ccc(/C=N/NC(=O)c2cc3ccccc3o2)o1	-100	-4	17	nt	nt	nt
C=CCOc1ccc2c(OC)c3ccoc3nc2c1OC	19*	11	-14	nt	-6	-17
O=C(NCc1cccnc1)/C(=C/c1ccc(-c2cccc(C(F)(F)F)c2)o1)NC(=O)c1ccccc1	-3	-3	11	i	nt	nt
COc1cc(NC(=O)COc2ccccc2Cl)ccc1NC(=O)c1cccs1	63*	-2	-3	nt	15*	8.8*	K7 EDANS ctr=8.6*
CCN(CC)c1ccc2c(C)c(CO)c(=O)oc2c1	50*	-4	2	nt	51*	36*	K7 EDANS ctr=>70
CN(CCO)c1nc(N)c(C#N)c(CC#N)c1C#N	-77	-11	-16	i	nt	nt
CCOC(=O)C1=Nc2cccc3c(O)ccc1c23	53*	nt	nt	nt	79*	85*
Cc1cccc(-c2cc(N3CCCN(C)CC3)n3nccc3n2)c1	29*	nt	nt	nt	-3	-3
N=c1c(C(=O)NCc2ccco2)cc2c(=O)n3ccccc3nc2n1CCc1ccccc1	16*	-17	-9	nt	11	2
COc1ccc2c(c1)CCc1cc(C(=O)O)sc1-2	56*	6	-3	nt	59*	67*
CS(=O)(=O)N1CCC[C@]2(CC[C@H](CCC#N)O2)C1	0	nt	nt	nt	nt	nt
Cc1cc(N2CCOCC2)nc(N2CCOCC2)c1C#N	0	nt	nt	i	nt	nt
COc1cc(-c2nnc(SCC(=O)NN=Cc3c[nH]c4ccccc34)n2-c2ccccc2)cc(OC)c1OC	0	nt	nt	nt	nt	nt
N=c1c(C(=O)NCc2ccc(F)cc2)cc2c(=O)n3ccccc3nc2n1CC1CCCO1 (stereo not given)	21*	-14	-14	i	-59	-54
COc1cccc(C(=O)N(c2ccc(OC)cc2OC)C2C=CS(=O)(=O)C2)c1 (stereo not given)	0	10	15	i	nt	nt
CCCCc1cc(=O)oc2cc(O)ccc12	56*	14	21	nt	79*	78*
Cc1ccccc1C(=O)N(C)[C@H]1C[C@H]2c3[nH]c4ccccc4c3CCN2C(=O)[C@H]1[C@H](C)O	78*	nt	nt	i	27*	27*
O=C(O)CCc1nn2c3ccccc3nc2n(CCN2CCCCC2)c1=O	57*	8	6	nt	15*	13*	K7 EDANS ctr=i
CCN(CC)c1ccc2cc(-c3nc4ccccc4n3C)c(=O)oc2c1	-2	-9	11	i	nt	nt
CCc1ccc(C(O)c2ncc(-c3cccc4ccccc34)[nH]2)cc1 (stereo not given)	0	nt	nt	i	nt	nt
Cc1ccnc(NS(=O)(=O)c2cccs2)c1	0	2	18	i	nt	nt
CCOC(=O)[C@]12CCCC3=C1N(CCC3)C(=O)[C@@H](CC(=O)NCc1ccc(C)o1)C2	0	nt	nt	nt	nt	nt
N#Cc1cc2c(=O)n3ccccc3nc2n(CCCN2CCOCC2)c1=O	48*	-16	-13	nt	44*	40*

Compound activity (PubChem)
